Source: ChEMBL document CHEMBL2157911, “Synthesis and biological evaluation of a series of podophyllotoxins derivatives as a class of potent antitubulin agents” (Bioorg Med Chem, 2012)

Tests used:
K562 = assay: Cytotoxicity against human K562 cells after 48 hrs; type: functional, cell-based; details: K562, 48 h
Summary of the method: (§1)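 Cells were grown in RPMI 1640 with 10% fetal serum, 2 mM L-glutamine, […], penicillin and streptomycin. Log-phase cells were seeded, left 24 h at 37 °C/5% CO2 to attach, then exposed to 0–100 µM compound for 48 h (DMSO <0.1%), five wells per concentration.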

[1] = Inhibition of goat brain tubulin polymerization after 30 mins; design: species or system Capra hircus
Summary of the method: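 Goat brain tubulin was purified by two polymerization–depolymerization cycles. Tubulin (10 µM) was incubated with compound at 0, 10, 20, 40 or 60 µM in buffer containing 20% glycerol and […] at 37 °C, then cooled to 0 °C. Assembly was followed turbidimetrically in a fluorescence plate reader.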

HeLa = assay: Cytotoxicity against human HeLa cells after 48 hrs; type: functional, cell-based; summary of the method: as §1
HepG2 = assay: Cytotoxicity against human HepG2 cells after 48 hrs; type: functional, cell-based; details: HepG2, 48 h; summary of the method: as §1
SGC-7901 = assay: Cytotoxicity against human SGC7901 cells after 48 hrs; type: functional, cell-based; details: SGC-7901, 48 h; summary of the method: as §1

SMILES | IC50 (K562) | IC50 [1] | IC50 (HeLa) | IC50 (HepG2) | IC50 (SGC-7901)
COc1cc([C@@H]2c3cc4c(cc3[C@H](O)[C@H]3COC(=O)[C@H]23)OCO4)cc(OC)c1OC [PODOFILOX] | 4.51 µM | 24 µM | 0.14 µM | 0.51 µM | 0.34 µM
COc1cc2c(c(OC)c1OC)-c1ccc(OC)c(=O)cc1[C@@H](NC(C)=O)CC2 [COLCHICINE] | 0.55 µM | – | 0.1 µM | 0.02 µM | 0.05 µM
COc1cc([C@@H]2c3cc4c(cc3[C@@H](OCC/C(=N\S(C)(=O)=O)N(C3CCCCC3)C3CCCCC3)[C@H]3COC(=O)[C@H]23)OCO4)cc(OC)c1OC | 2.61 µM | – | 4.33 µM | 1.95 µM | 3.21 µM
COc1cc([C@@H]2c3cc4c(cc3[C@@H](OCC/C(=N\S(C)(=O)=O)N(C)C)[C@H]3COC(=O)[C@H]23)OCO4)cc(OC)c1OC | 5.18 µM | – | 2.58 µM | 4.17 µM | 3.71 µM
COc1cc([C@@H]2c3cc4c(cc3[C@@H](OCC/C(=N\S(C)(=O)=O)N3CCCCC3)[C@H]3COC(=O)[C@H]23)OCO4)cc(OC)c1OC | 9.01 µM | – | 10.4 µM | 57.1 µM | 18.2 µM
CCCN(CCC)/C(CCO[C@@H]1c2cc3c(cc2[C@@H](c2cc(OC)c(OC)c(OC)c2)[C@H]2C(=O)OC[C@@H]21)OCO3)=N/S(C)(=O)=O | 2.96 µM | – | 2.63 µM | 2.14 µM | 2.87 µM
COc1cc([C@@H]2c3cc4c(cc3[C@@H](OCC/C(=N\S(C)(=O)=O)NCc3ccccc3)[C@H]3COC(=O)[C@H]23)OCO4)cc(OC)c1OC | 12.1 µM | – | 11.2 µM | 17.9 µM | 19.2 µM
COc1cc([C@@H]2c3cc4c(cc3[C@@H](OCC/C(=N\S(C)(=O)=O)N3CCCC3)[C@H]3COC(=O)[C@H]23)OCO4)cc(OC)c1OC | 8.34 µM | – | 5.99 µM | 20.8 µM | 11.2 µM
COc1cc([C@@H]2c3cc4c(cc3[C@@H](OCC/C(N)=N\S(C)(=O)=O)[C@H]3COC(=O)[C@H]23)OCO4)cc(OC)c1OC | 3.48 µM | – | 3.75 µM | 2.87 µM | 4.31 µM
